Test [1] deals with PRMT5/MEP50 complex (Homo sapiens, UniProt O14744). Briefly: Inhibition of PRMT5/MEP50 (unknown origin) using biotin-labeled histone H4-20 peptide as substrate incubated for 8 mins in presence of [3H]-SAM cofactor by scintillation proximity assay. It is filed as protein-complex assay. The method, boiled down:
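Part of a methyltransferase selectivity panel. Test compound was serially diluted into a mixture of enzyme, [3H]-SAM cofactor and substrate. Methylated substrate was quantified by scintillation proximity assay. Reactions were held at initial-rate conditions with substrate turnover under 10%, and substrate concentrations were near Km.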
(In general: Scintillation proximity formats need no separation of bound from free tracer.)

In test [2] the test system is HEL. Briefly: Antiproliferative activity against human HEL cells assessed as inhibition of cell growth measured after 72 hrs by CellTiter-Glo assay. It is filed as functional, cell-based. The procedure, abridged: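 Cells were cultured with the test agent, serially diluted, for 72 h. The control received the same amount of DMSO. Cell viability was then measured, and IC50 values were taken from sensitivity curves.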
Background: In ATP-based viability assays light output follows the ATP content of the culture.

The target of test [3] is T1, Histone-lysine N-methyltransferase EHMT2 (Homo sapiens) (UniProt Q96KQ7).
T1 sequence (whole entry): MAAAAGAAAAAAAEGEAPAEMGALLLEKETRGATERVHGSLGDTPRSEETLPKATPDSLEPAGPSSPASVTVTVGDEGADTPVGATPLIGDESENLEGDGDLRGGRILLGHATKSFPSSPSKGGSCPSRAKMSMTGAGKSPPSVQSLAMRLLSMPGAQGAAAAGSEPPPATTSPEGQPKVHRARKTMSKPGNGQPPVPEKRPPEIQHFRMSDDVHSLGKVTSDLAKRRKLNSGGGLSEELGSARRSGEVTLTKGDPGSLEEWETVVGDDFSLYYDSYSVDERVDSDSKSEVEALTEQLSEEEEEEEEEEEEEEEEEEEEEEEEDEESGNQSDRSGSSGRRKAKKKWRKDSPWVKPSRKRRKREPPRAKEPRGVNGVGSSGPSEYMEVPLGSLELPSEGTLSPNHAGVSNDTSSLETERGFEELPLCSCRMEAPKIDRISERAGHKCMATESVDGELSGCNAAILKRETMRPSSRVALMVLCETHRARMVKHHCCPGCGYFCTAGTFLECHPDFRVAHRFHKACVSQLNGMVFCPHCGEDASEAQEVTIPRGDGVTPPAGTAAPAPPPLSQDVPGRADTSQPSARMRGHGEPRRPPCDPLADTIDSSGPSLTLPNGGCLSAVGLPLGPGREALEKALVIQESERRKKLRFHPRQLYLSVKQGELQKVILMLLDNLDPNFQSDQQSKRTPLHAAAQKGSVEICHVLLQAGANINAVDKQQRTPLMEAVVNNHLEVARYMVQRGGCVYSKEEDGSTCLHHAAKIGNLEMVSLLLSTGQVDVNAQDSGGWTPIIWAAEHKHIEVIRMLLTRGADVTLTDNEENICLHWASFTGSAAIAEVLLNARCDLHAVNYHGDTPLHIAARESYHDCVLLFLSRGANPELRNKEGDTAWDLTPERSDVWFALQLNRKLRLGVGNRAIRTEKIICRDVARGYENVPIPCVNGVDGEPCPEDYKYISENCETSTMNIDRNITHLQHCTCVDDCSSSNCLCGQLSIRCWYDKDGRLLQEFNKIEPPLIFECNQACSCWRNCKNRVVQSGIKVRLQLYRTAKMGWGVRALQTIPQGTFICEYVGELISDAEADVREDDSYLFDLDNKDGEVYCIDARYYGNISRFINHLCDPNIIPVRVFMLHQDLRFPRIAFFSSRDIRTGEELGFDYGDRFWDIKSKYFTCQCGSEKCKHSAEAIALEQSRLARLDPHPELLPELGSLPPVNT
Briefly: Inhibition of recombinant His-tagged human G9a expressed in Escherichia coli BL21 (DE3) assessed as residual activity at 10 uM using biotin-labeled histone H3-20 peptide as substrate incubated for 30 mins in presence of [3H]-SAM cofactor by scintillation proximity assay relative to control. The procedure, abridged:
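Single-point profiling used 10 μM inhibitor added to the enzyme, [3H]-SAM and substrate mixture. Methylated substrate was quantified by scintillation proximity assay. Reactions were held at initial rate, with yield under 10% and substrate near Km. Enzyme, [3H]-SAM and substrate final levels are given in the supplement.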

Test [4] addresses Protein arginine N-methyltransferase 8 (Homo sapiens, UniProt Q9NR22). Briefly: Inhibition of recombinant His-tagged human PRMT8 expressed in Escherichia coli BL21 (DE3) using biotin-labeled histone H4-20 peptide as substrate incubated for 8 mins in presence of [3H]-SAM cofactor by scintillation proximity assay. The procedure, abridged:
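The inhibitor was serially diluted and added to the enzyme, [3H]-SAM and substrate mixture, and methylated substrate was quantified by scintillation proximity assay. Reactions were held at initial rate, with yield under 10% and substrate near Km. PRMT3, PRMT8 and G9a were His-tagged human proteins, and PRMT7 was GST-tagged, all expressed in E. coli and affinity-purified.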

Test [5] addresses T2, Histone-arginine methyltransferase CARM1 (Homo sapiens) (UniProt Q86X55).
T2 sequence (whole entry): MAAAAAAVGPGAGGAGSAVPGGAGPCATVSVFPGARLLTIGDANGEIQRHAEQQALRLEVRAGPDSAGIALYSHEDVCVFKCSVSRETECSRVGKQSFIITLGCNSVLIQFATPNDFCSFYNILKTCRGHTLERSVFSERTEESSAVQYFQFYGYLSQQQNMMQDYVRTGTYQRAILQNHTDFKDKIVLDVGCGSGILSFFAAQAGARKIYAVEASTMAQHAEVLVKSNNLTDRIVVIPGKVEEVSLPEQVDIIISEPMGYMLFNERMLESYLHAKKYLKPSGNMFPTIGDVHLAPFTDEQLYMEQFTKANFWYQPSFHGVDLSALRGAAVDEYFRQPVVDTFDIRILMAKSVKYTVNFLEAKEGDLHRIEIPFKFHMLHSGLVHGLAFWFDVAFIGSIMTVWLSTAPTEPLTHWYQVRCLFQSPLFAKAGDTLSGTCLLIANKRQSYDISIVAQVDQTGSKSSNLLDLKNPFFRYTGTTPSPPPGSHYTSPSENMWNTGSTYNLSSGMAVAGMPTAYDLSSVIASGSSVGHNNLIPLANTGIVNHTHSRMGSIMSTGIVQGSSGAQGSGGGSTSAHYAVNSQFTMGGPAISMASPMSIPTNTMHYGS
The experiment in a line: Inhibition of recombinant GST-tagged CARM1 (unknown origin) expressed in Escherichia coli assessed as residual activity at 10 uM using histone H3.3 peptide as substrate incubated for 120 mins in presence of [3H]-SAM cofactor by radioactive filter plate assay relative to control.

pIC50: −log10 of the molar value.

Sequence of PRMT5/MEP50 complex (O14744 whole entry): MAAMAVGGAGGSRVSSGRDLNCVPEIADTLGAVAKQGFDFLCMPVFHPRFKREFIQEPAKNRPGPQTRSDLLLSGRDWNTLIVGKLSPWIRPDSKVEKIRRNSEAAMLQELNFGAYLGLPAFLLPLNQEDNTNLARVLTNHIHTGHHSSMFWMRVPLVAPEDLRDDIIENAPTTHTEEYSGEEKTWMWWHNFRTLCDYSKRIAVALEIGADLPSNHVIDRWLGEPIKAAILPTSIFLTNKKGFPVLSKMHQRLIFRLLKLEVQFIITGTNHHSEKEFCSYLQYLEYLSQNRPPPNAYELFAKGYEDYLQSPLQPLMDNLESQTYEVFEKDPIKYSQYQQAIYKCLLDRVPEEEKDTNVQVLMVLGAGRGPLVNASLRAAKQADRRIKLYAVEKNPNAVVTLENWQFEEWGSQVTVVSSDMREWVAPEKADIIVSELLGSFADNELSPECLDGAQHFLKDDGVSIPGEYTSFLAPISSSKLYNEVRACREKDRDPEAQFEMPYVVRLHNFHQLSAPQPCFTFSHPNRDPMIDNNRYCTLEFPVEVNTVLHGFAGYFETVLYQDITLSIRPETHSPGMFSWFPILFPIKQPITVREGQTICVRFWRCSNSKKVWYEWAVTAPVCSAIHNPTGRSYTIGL
Sequence of PRMT5/MEP50 complex (Q9BQA1 whole entry, further chain): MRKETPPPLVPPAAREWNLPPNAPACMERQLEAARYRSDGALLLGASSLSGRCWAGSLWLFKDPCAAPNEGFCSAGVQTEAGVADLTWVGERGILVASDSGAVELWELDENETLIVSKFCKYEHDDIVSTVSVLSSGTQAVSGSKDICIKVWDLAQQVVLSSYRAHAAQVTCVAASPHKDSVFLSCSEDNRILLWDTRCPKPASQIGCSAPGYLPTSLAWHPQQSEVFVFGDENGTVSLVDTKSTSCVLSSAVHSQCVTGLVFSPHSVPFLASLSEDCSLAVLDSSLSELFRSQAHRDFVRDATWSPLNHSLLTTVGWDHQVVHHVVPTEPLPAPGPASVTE
Sequence of Protein arginine N-methyltransferase 8 (Q9NR22 whole entry): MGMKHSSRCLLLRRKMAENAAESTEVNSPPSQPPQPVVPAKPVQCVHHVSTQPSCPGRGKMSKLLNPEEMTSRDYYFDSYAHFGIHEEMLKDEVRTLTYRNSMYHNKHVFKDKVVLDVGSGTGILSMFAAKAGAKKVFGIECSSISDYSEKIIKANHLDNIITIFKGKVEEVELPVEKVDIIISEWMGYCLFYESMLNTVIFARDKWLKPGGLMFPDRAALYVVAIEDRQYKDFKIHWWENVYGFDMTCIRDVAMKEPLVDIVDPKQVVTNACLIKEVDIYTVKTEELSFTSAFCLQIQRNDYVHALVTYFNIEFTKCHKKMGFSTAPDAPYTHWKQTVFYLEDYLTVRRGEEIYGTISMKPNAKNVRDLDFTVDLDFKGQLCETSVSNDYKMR

Consider `N=C(N)c1ccc(Nc2ccc(-c3cc4ccc(C(=N)N)cc4[nH]3)cc2)cc1`, for which the pIC50 in test [1] is 5.17; in test [2] it was 5.64; in test [4], 5.09. Besides, the Activity in test [3] amounted to 10.5%; in test [5], 50.7%.

The term pIC50 denotes the negative decadic logarithm of the IC50, by convention in mol/L.
